# Sampled rows, rich in hits. Any-hit rate of the full collection: about 1.1%.
# CAL PDZ FP-1 = inhibitors of human CAL PDZ peptide binding; purified CAL PDZ, TMR-peptide fluorescence polarization, 1 h; inhibition, % at 24.9 µM; actives 0.92% (n = 300,000);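 active means mean inhibition of at least 30% with at least half of replicates also reaching 30%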;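 further: 0% = DMSO neutral control and 100% = excess unlabeled competitor peptide PRC23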
# miR122 inh = miR-122 inhibition in Huh7 cells | activation (reporter increase), % at 12.5 µM | Huh7 miR-122 Renilla luciferase sensor, 48 h; neutral wells = 0, positive control = 100 | actives 0.3% (n = 340,000);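 active means mean replicate activation score at least 90 and every replicate individually at or above 90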;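 further: higher luciferase means less miR-122 activity so hits act as miR-122 inhibitors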
# Keap1-Nrf2 PPI = disrupts human Keap1 binding to Nrf2 peptide | actives 0.15% (n = 340,000) | inhibition, % at 9.4 µM | AID 504523 | Keap1 Kelch-Nrf2 peptide fluorescence polarization, 1536-well; in the data active means inhibition above about 12%;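 further: human Keap1 Kelch domain with fluorescein labeled Nrf2 9mer peptide probe; 0% = neutral control wells and 100% = peptide positive control; higher means more block of Keap1 binding to Nrf2 peptide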
# Target sequence (Q14145 whole entry, looked up, the tested form may be a part): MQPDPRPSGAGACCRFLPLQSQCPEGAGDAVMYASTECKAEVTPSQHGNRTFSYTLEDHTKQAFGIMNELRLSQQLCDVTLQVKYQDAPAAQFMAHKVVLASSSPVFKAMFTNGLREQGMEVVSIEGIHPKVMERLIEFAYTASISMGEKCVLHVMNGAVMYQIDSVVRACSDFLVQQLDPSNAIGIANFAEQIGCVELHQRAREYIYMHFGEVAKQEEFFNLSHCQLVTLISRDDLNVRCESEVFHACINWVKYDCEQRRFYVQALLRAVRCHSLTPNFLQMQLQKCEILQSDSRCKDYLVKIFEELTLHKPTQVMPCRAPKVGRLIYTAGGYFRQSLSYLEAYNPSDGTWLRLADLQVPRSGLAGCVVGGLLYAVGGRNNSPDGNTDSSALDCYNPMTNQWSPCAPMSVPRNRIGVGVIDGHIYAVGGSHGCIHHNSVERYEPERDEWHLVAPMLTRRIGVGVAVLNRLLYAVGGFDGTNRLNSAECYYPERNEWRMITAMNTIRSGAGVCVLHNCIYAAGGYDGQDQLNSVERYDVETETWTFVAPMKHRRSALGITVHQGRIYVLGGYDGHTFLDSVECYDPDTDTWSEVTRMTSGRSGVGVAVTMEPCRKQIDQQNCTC
# LANA DNA inh = KSHV C-LANA DNA binding inhibition; AID 504423; actives 0.078% (n = 340,000); MBP-C-LANA/FAM-LBS DNA binding, fluorescence polarization; inhibition, % at 9 µM;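 active means highest replicate inhibition at or above 60% at 9 µM, even if other replicates fall short; inactive means all replicates below 60% inhibition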;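 further: 0% = neutral control wells and 100% = 4 µM acridine orange control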
# CAL PDZ FP-2 = inhibitors of human CAL PDZ peptide binding | purified CAL PDZ, TMR-peptide fluorescence polarization, 1 h | AID 504414 | actives 0.02% (n = 330,000) | inhibition, % at 20 µM;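 active means highest replicate inhibition of at least 40%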;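 further: plate controls were DMSO neutral control wells for no effect and unlabeled competitor peptide control wells for full effect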
#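 Read-out basis: mP drop reported as inhibition | Assay system: Tagged CAL PDZ protein CerCALP, purified | Benchmarks: Unlabelled peptide for full inhibition, DMSO wells as neutral | Schedule: 1 h incubation at room temperature before polarization reading | Buffer or medium: Sodium phosphate/NaCl buffer pH 7.4 with TCEP, IgG, Thesit | Doses: Single point, 20 µM | Measured by: Fluorescence polarization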
# The depositor's hits bear a star; / = no result shown; + = active, no number; [ ] = dose if it differs, or a comment.
SMILES,CAL PDZ FP-1,miR122 inh,Keap1-Nrf2 PPI,LANA DNA inh,CAL PDZ FP-2
Cc1c(NS(=O)(=O)c2ccc(S(=O)(=O)c3ccccc3)s2)c(=O)n(-c2ccccc2)n1C,50*,/,-6,0,0
C/C=C/c1ccc2c(c1)O[C@H](CN(C)Cc1ccccn1)[C@@H](C)CN([C@H](C)CO)S2(=O)=O,/,11[16.7 µM],/,/,/
CCc1ccccc1N1C(=O)CC(Sc2nccc(C)n2)C1=O (configuration not stated),100*,-4,-8,0,/
C[C@@H]1CCCCO[C@H](CN(C)Cc2ccc(C(=O)O)cc2)[C@H](C)CN([C@H](C)CO)C(=O)c2cc(NS(=O)(=O)c3cn(C)cn3)ccc2O1,/,2[16.7 µM],/,/,/
O=C(COC(=O)CCSc1ccccc1)Nc1cc(F)ccc1F,46*,/,3,0,0
COCCCNC(=O)CN1C(=O)/C(=C\c2ccc(C)cc2)Sc2ccccc21,-3,/,-2,2,-3
Cc1ccccc1NC(=O)c1ccc(NS(=O)(=O)c2cc(C(C)(C)C)cc(C)c2C)cc1,10,321*,-1,-1,0
COc1ccc(NC2CCCN(C(=O)c3csc(C(C)C)n3)C2)cc1 (configuration not stated),93*,-2,-7,1,1
Cc1ccc(CSc2nc3nc(C)cc(C)n3n2)cc1,-3,2,5,2,0
Cc1ccc(S(=O)(=O)NCCN(CCNS(=O)(=O)c2ccc(C)cc2)S(C)(=O)=O)cc1,52*,12,2,1,-1
Cc1c(C(=O)NNC(=O)c2csc(N3CCOCC3)n2)cccc1[N+](=O)[O-],-1,/,3,0,-1
O=C(Cc1ncon1)Nc1ccc(F)c(F)c1F,78*,-6,0,1,0
CCn1c(SCC(=O)Nc2ccc(N3CCOCC3)cc2)nnc1-c1ccc(OC)cc1,/,142*,-2,0,4
COc1ccc(CN(C)C[C@@H]2Oc3ccc(NS(=O)(=O)c4ccc(C)cc4)cc3C(=O)N([C@H](C)CO)C[C@@H]2C)cc1,/,-4[16.7 µM],/,/,/
COc1cccc(-c2ccc3n(c2=O)C[C@@H]2[C@@H](CO)[C@H](C(=O)N(C)C)[C@H]3N2Cc2cncnc2)c1,/,4[16.7 µM],/,/,/
CS(=O)(=O)Nc1ccc2c(c1)[C@@H]1C[C@H](CC(=O)NCc3cccnc3)O[C@H](CO)[C@@H]1O2,/,-5[16.7 µM],/,/,/
CCOc1ccc(S(=O)(=O)NCCN2CCOCC2)c2ccccc12,0,108*,-7,-1,-2
O=C(c1ccc(NC2=NC3CS(=O)(=O)CC3S2)cc1)N1CCN(c2ccccc2)CC1 (configuration not stated),2,/,2,1,-1
O=C(Nc1ccc(Cl)cc1)N1CCN(C(=O)C2CCCO2)CC1 (configuration not stated),-6,-5,-2,0,0
COc1ccc(-c2cc(C)no2)cc1S(=O)(=O)Nc1cccc(C)c1,-1,117*,-3,1,-3
O=C(c1ccc(O)cc1)c1ccc(O)cc1O,-2,/,1,12,-1
N#Cc1ccc(CSc2nnc(-c3cccc(S(=O)(=O)N4CCCCC4)c3)o2)cc1,44*,1,3,0,-1
CCN1C(=O)CS/C1=N\S(=O)(=O)c1ccccc1,76*,5,-1,1,0
Cn1c(CN2CCCCC2)nc2cc(NC(=O)c3ccccc3Cl)ccc21,/,0,-5,0,0
CC(=O)N1c2c(cc(Br)cc2S(=O)(=O)NCc2ccccc2)CC1C (configuration not stated),/,125*,-1,0,-3
SMILES,CAL PDZ FP-1,miR122 inh,Keap1-Nrf2 PPI,LANA DNA inh,CAL PDZ FP-2
Cc1ccc(NS(=O)(=O)c2cccc3nsnc23)cc1,-4,/,-2,-2,1
C[C@H](CO)N1C[C@H](C)[C@@H](CN(C)C(=O)CN(C)C)Oc2cc(-c3cccnc3)ccc2S1(=O)=O,/,-3[16.7 µM],/,/,/
O=C(CN1CCCCC1)N=Nc1c(O)[nH]c2ccccc12,41*,/,-1,-1,-1
CCOC(=O)/C(C#N)=C/c1ccc(OCC(=O)Nc2ccc(OC)cc2)c(OC)c1,75*,-13,-2,-1,-1
COc1ccc(S(=O)(=O)N2CCCCC2)cc1NC(=O)C1CC1,32*,3,-2,0,-1
C[C@@H]1CCCCO[C@@H](CN(C)C(=O)Cc2ccccc2)[C@H](C)CN([C@@H](C)CO)C(=O)c2cc(NS(=O)(=O)c3ccc(Cl)cc3)ccc2O1,/,-10[16.7 µM],/,/,/
COc1ccc(CN2CCC(Oc3ccc(C(=O)N4CCCC4)cc3)CC2)c(F)c1,128*,-10,1,1,0
Cc1c(C(=O)C(=O)NCCCn2ccnc2)c2ccccc2n1C,36*,/,-4,2,-1

# Source: PubChem BioAssay (Broad Institute)
